Measured values as given in ChEMBL document CHEMBL1833789, “Inhibition of xc⁻ transporter-mediated cystine uptake by sulfasalazine analogs” (Bioorg Med Chem Lett, 2011).

Target: T1, Cystine/glutamate transporter (Homo sapiens, UniProt Q9UPY5)
T1 sequence (Q9UPY5 whole entry): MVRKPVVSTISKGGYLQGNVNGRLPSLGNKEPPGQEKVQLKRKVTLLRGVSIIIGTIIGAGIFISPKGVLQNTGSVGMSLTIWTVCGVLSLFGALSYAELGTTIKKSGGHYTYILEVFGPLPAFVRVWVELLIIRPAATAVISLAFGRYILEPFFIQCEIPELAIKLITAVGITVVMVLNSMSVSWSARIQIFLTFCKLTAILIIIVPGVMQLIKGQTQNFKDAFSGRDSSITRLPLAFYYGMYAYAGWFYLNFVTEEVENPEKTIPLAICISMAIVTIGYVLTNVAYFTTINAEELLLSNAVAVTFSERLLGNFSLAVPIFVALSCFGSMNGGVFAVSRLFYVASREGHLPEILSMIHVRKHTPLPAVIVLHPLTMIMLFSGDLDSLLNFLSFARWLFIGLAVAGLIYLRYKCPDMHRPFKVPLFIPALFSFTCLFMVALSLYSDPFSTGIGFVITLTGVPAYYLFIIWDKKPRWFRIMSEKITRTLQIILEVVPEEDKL
Test: Inhibition of xc-cystine-glutamate antiporter-mediated cystine uptake in human U87 cells using L-[14C]cystine as substrate after 15 mins by liquid scintillation counting
Format: cell-based, U-87MG ATCC
In short: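 U87 human glioblastoma-astrocytoma cells, seeded at 0.067 × 10^6 per well and grown 6 days to confluency. Washed with pre-warmed sodium-free choline-chloride uptake buffer (HEPES 10 mM, pH 7.4), then given 80 µM L-[14C(U)]-cystine at 37 °C with or without inhibitor at various concentrations. Uptake stopped by three ice-cold washes, cells lysed in 0.1 N NaOH, counts normalized to protein.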

Row | IC50 [µM] | Structure (SMILES)
1 | > 1000 | COC(=O)c1cc(C#Cc2ccc(S(=O)(=O)Nc3ccccn3)cc2)ccc1O
2 | > 1000 | Nc1ccc(O)c(C(=O)O)c1 [MESALAMINE]
3 | 200 | O=C(O)c1cc(/N=N/c2ccccc2)ccc1O
4 | 75 | O=C(O)c1cccc(C#Cc2ccc(S(=O)(=O)Nc3ccccn3)cc2)c1
5 | > 1000 | Nc1ccc(S(=O)(=O)Nc2ccccn2)cc1 [SULFAPYRIDINE]
6 | 30 | O=C(O)c1cc(/N=N/c2ccc(S(=O)(=O)Nc3ccccn3)cc2)ccc1O [SULFASALAZINE]
7 | 900 | COC(=O)c1cc(/C=C/c2ccc(S(=O)(=O)Nc3ccccn3)cc2)ccc1O
8 | 70 | Cc1cccnc1NS(=O)(=O)c1ccc(C#Cc2ccc(O)c(C(=O)O)c2)cc1 [SUSALIMOD]
9 | 700 | O=C(O)c1cc(CCc2ccc(S(=O)(=O)Nc3ccccn3)cc2)ccc1O
10 | 920 | O=C(O)c1cccc(CCc2ccc(S(=O)(=O)Nc3ccccn3)cc2)c1
11 | 15 | N[C@H](C(=O)O)c1ccc(C(=O)O)cc1
12 | 150 | O=C(O)c1cc(C#Cc2ccccc2)ccc1O
13 | 270 | O=C(O)c1cccc(C#Cc2ccccc2)c1
14 | 30 | O=C(O)c1cc(C#Cc2ccc(S(=O)(=O)Nc3ccccn3)cc2)ccc1O
15 | 70 | O=C(O)c1cc(/C=C/c2ccc(S(=O)(=O)Nc3ccccn3)cc2)ccc1O
16 | > 1000 | COC(=O)c1cc(CCc2ccc(S(=O)(=O)Nc3ccccn3)cc2)ccc1O
17 | > 1000 | N[C@@H](C(=O)O)c1ccc(C(=O)O)cc1
